According to ChEMBL document CHEMBL1275546, “Use of gyrase resistance mutants to guide selection of 8-methoxy-quinazoline-2,4-diones” (2008):
Values after ≈ are worked out from the molar mass of the structure shown. Active and inactive are the calls of the source. The calls are words filed in the database; no cut-off is given here.

Experiments:
Escherichia coli [1] = assay: Ratio of MIC for Escherichia coli K-12 KD2934 harboring gyrB K447E mutant gene to MIC for Escherichia coli K-12 KD1397 harboring wild type gyrB gene; format: functional
Summary of the method: (§1)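 Isogenic E. coli K-12 tolC::Tn10 strains made by P1 transduction. Each grown in LB to mid-exponential phase, diluted to 10^{4-5} CFU/ml in LB tubes with drug, incubated overnight at 37°C. MIC = lowest concentration blocking visible growth. Ratio = mutant MIC divided by KD1397 (gyr+) MIC.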

Escherichia coli [2] = assay: Ratio of MIC for Escherichia coli K-12 KD2932 harboring gyrB D426N mutant gene to MIC for Escherichia coli K-12 KD1397 harboring wild type gyrB gene; format: functional; summary of the method: as §1
Escherichia coli [3] = assay: Bactericidal activity against wild type Escherichia coli K-12 KD1397 at 10 times MIC; format: functional
Summary of the method: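 Exponentially growing E. coli K-12 (tolC-deficient via Tn10, gyr+) in LB at 37°C was exposed to drug at 10× the MIC for the indicated times. Aliquots were diluted and plated on drug-free agar to count CFU. Survival is expressed as the fraction of CFU present when drug was added. MIC came from overnight broth tubes inoculated at 10^4-5 CFU/ml and read by eye.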

Escherichia coli [4] = assay: Ratio of MIC for Escherichia coli K-12 KD2862 harboring gyrA S83L mutant gene to MIC for Escherichia coli K-12 KD1397 harboring wild type gyrA gene; format: functional; summary of the method: as §1
Escherichia coli [5] = assay: Ratio of MIC for Escherichia coli K-12 KD2864 harboring gyrA A84P mutant gene to MIC for Escherichia coli K-12 KD1397 harboring wild type gyrA gene; format: functional; summary of the method: as §1
Escherichia coli [6] = assay: Ratio of MIC for Escherichia coli K-12 KD2876 harboring gyrA S83W mutant gene to MIC for Escherichia coli K-12 KD1397 harboring wild type gyrA gene; format: functional; summary of the method: as §1
Escherichia coli [7] = assay: Ratio of MIC for Escherichia coli K-12 KD2878 harboring gyrA A67S mutant gene to MIC for Escherichia coli K-12 KD1397 harboring wild type gyrA gene; format: functional; summary of the method: as §1
Escherichia coli [8] = assay: Ratio of MIC for Escherichia coli K-12 KD2880 harboring gyrA D87Y mutant gene to MIC for Escherichia coli K-12 KD1397 harboring wild type gyrA gene; format: functional; summary of the method: as §1
Escherichia coli [9] = assay: Ratio of MIC for Escherichia coli K-12 KD2882 harboring gyrA G81C mutant gene to MIC for Escherichia coli K-12 KD1397 harboring wild type gyrA gene; format: functional; summary of the method: as §1
Escherichia coli [10] = assay: Ratio of MIC for Escherichia coli K-12 KD2884 harboring gyrA A106H mutant gene to MIC for Escherichia coli K-12 KD1397 harboring wild type gyrA gene; format: functional; summary of the method: as §1
Escherichia coli [11] = assay: Ratio of MIC for Escherichia coli K-12 KD2886 harboring gyrA A51V mutant gene to MIC for Escherichia coli K-12 KD1397 harboring wild type gyrA gene; format: functional; summary of the method: as §1
Escherichia coli [12] = assay: Ratio of MIC for Escherichia coli K-12 KD2955 harboring gyrA D82A mutant gene to MIC for Escherichia coli K-12 KD1397 harboring wild type gyrA gene; format: functional; summary of the method: as §1
Escherichia coli [13] = assay: Ratio of MIC for Escherichia coli K-12 KD2866 harboring gyrA D87Y mutant gene to MIC for Escherichia coli K-12 KD1397 harboring wild type gyrA gene
Escherichia coli [14] = assay: Antibacterial activity against wild type Escherichia coli K-12 KD1397 harboring gyr gene; format: functional
Summary of the method: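 Broth MIC: E. coli K-12 tolC::Tn10 strain grown in LB to mid-exponential phase, diluted to 10^4-5 CFU/ml in tubes of LB containing drug, incubated overnight at 37°C; MIC = lowest concentration blocking visible growth.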

Escherichia coli [15] = assay: Bactericidal activity against Escherichia coli K-12 KD2866 harboring gyrA D87Y mutant gene assessed as bacterial count at 10 times MIC; format: functional, organism-based
Escherichia coli [16] = assay: Bactericidal activity against Escherichia coli K-12 […] harboring gyrA D87Y mutant gene assessed as bacterial count at 10 times MIC after 2 hrs; format: functional, organism-based
Escherichia coli [17] = assay: Bactericidal activity against wild type Escherichia coli K-12 KD1397 at 10 times MIC after 2 hrs; format: functional, organism-based
Summary of the method: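 Wild-type KD1397 (tolC-deficient), exponential-phase LB culture, exposed to drug at 10× MIC for timed intervals or for 2 h. Samples diluted and plated on drug-free agar for CFU counts. Survival given as fraction of CFU at drug addition.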

## COc1c(N2CC[C@@H](CN)C2)c(F)cc2c(=O)[nH]c(=O)n(C3CC3)c12
Escherichia coli [1]
  Ratio: <1
Escherichia coli [2]
  Ratio: <1

## CCC1CN(c2c(F)cc3c(=O)c(C(=O)O)cn(C4CC4)c3c2OC)CCN1 (stereo not drawn)
Escherichia coli [1]
  Ratio: <1
Escherichia coli [2]
  Ratio: 2
Escherichia coli [3]
  Activity: Active
  fold change (FC): 2

## COc1c(N2CC[C@H](N)C2)c(F)cc2c(=O)n(N)c(=O)n(C3CC3)c12
Escherichia coli [1]
  Ratio: <1
Escherichia coli [2]
  Ratio: 1
Escherichia coli [4]
  Ratio: 1
Escherichia coli [5]
  Ratio: 1
Escherichia coli [6]
  Ratio: 1
Escherichia coli [7]
  Ratio: 1
Escherichia coli [8]
  Ratio: 1
Escherichia coli [9]
  Ratio: 1
Escherichia coli [10]
  Ratio: 1
Escherichia coli [11]
  Ratio: 1
Escherichia coli [12]
  Ratio: 1
Escherichia coli [13]
  Ratio: 1

## COc1c(N2CC[C@@H](CN)C2)c(F)cc2c(=O)n(N)c(=O)n(C3CC3)c12
Escherichia coli [1]
  Ratio: <1
Escherichia coli [2]
  Ratio: <1
Escherichia coli [14]
  MIC: 0.7 µg/mL (≈ 1.93 µM)
Escherichia coli [3]
  Activity: Active
Escherichia coli [15]
  Activity: Active
Escherichia coli [16]
  Activity: Active
Escherichia coli [4]
  Ratio: 1
Escherichia coli [5]
  Ratio: 1
Escherichia coli [6]
  Ratio: 1
Escherichia coli [7]
  Ratio: 1
Escherichia coli [8]
  Ratio: 1
Escherichia coli [9]
  Ratio: 1
Escherichia coli [10]
  Ratio: 1
Escherichia coli [11]
  Ratio: 1
Escherichia coli [12]
  Ratio: 1
Escherichia coli [13]
  Ratio: 1

## COc1c(N2CC[C@H](N)C2)c(F)cc2c(=O)[nH]c(=O)n(C3CC3)c12
Escherichia coli [1]
  Ratio: <1
Escherichia coli [2]
  Ratio: 1

## COc1c(N2CC[C@@H](CN)C2)c(F)cc2c(=O)c(C(=O)O)cn(C3CC3)c12
Escherichia coli [1]
  Ratio: >1
Escherichia coli [2]
  Ratio: 2
Escherichia coli [14]
  MIC: 0.004 µg/mL (≈ 0.0107 µM)

## COc1c(N2CC[C@H](N)C2)c(F)cc2c(=O)c(C(=O)O)cn(C3CC3)c12
Escherichia coli [1]
  Ratio: >1
Escherichia coli [2]
  Ratio: 2
Escherichia coli [14]
  MIC: 0.016 µg/mL (≈ 0.0443 µM)

## CCC1CN(c2c(F)cc3c(=O)[nH]c(=O)n(C4CC4)c3c2OC)CCN1 (stereo not drawn)
Escherichia coli [1]
  Ratio: <1
Escherichia coli [2]
  Ratio: 1

## COc1c(N2C[C@@H]3CCCN[C@@H]3C2)c(F)cc2c(=O)c(C(=O)O)cn(C3CC3)c12 [MOXIFLOXACIN]
Escherichia coli [1]
  Ratio: <1
Escherichia coli [2]
  Ratio: 2

## CCC1CN(c2c(F)cc3c(=O)n(N)c(=O)n(C4CC4)c3c2OC)CCN1 (stereo not drawn)
Escherichia coli [1]
  Ratio: <1
Escherichia coli [2]
  Ratio: 1

## COc1c(N2C[C@@H]3CCCN[C@@H]3C2)c(F)cc2c(=O)[nH]c(=O)n(C3CC3)c12
Escherichia coli [1]
  Ratio: <1
Escherichia coli [2]
  Ratio: 1

## COc1c(N2C[C@@H]3CCCN[C@@H]3C2)c(F)cc2c(=O)n(N)c(=O)n(C3CC3)c12
Escherichia coli [1]
  Ratio: <1
Escherichia coli [2]
  Ratio: 1
Escherichia coli [17]
  Activity: inactive
Escherichia coli [4]
  Ratio: 1
Escherichia coli [5]
  Ratio: 1
Escherichia coli [6]
  Ratio: 1
Escherichia coli [7]
  Ratio: 1
Escherichia coli [8]
  Ratio: 1
Escherichia coli [9]
  Ratio: 1
Escherichia coli [10]
  Ratio: 1
Escherichia coli [11]
  Ratio: 1
Escherichia coli [12]
  Ratio: 1
Escherichia coli [13]
  Ratio: 1
